TAAR1 antagonist = human TAAR1 antagonists, primary screen, Fluo-8 calcium fluorescence, CHO RD-HGA16 cells; inhibition, % at 3 µM; AID 624466, 2012; 360,000 compounds, 1.5% hits; antagonist; Trace amine-associated receptor 1 (Homo sapiens), Q96RJ0;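 active = inhibition above a per-plate cutoff, the mean inhibition of test compounds on that plate plus 3 SD, cut at about 49% in these data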
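Test system: RD-HGA16 CHO cells with stable hTAAR1 and Gα16 / Probe or stimulus: EC80 β-phenethylamine stimulus / Times: seeding 17-24 h prior, 75-min 37 °C, 30-min RT dye loading / Detection: Fluo-8 calcium-sensitive fluorescence / Read-out basis: % inhibition scaled between DMSO and EC80 PEA controls / Repeats: singlicate, one well per test compound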
TAAR1 ag = human TAAR1 agonists, primary screen, Fluo-8 calcium fluorescence, CHO RD-HGA16 cells; 360,000 compounds, 0.99% hits; Trace amine-associated receptor 1 (Homo sapiens), Q96RJ0; activation, % at 3 µM; AID 624467, 2012; vehicle wells 0%, saturating PEA agonist 100%;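 active = activation above the mean activation of all test compounds in the run plus 3 SD, cut at about 38% in these data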
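test system = CHO RD-HGA16 cells carrying human TAAR1 plus Gα16 | schedule = 17-24 h seeding, 75 min 37 °C dye, 30 min RT | compound dosing = 3 µM single concentration | control set = DMSO and PEA EC100 | replicates = n 1 | signal = Fluo-8 fluorescence, 5 s baseline then 140 s kinetic read | measure = percent activation vs PEA EC100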
TRPML3 agonist = human TRPML3 channel agonists, primary screen, cell-based, HEK293 TRPML3-YFP, Fluo-8 calcium fluorescence, 3 µM. 100% = the carbachol control signal. activation, % at 3 µM. AID 1448, 2008. 220,000 compounds, 0.29% hits;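 active = activation above its plate's cutoff, the mean activation of the plate's test wells plus 3 SD, cut at about 12% in these data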
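system = HEK293 cells stably carrying human TRPML3-YFP | doses = one concentration, 3 µM nominal, 0.3% DMSO | timing = dye loading 1 h 37 °C then 30 min ambient, 125 s read | detection = Fluo-8 calcium dye fluorescence, ex 470-495, em 515-575 nm | benchmarks = high control carbachol 87 µM, low control DMSO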
GPR7 antag = GPR7 receptor antagonists, primary screen, cell-based, fluorescence, single concentration; GPR7-expressing cells, fluorescence antagonist assay; AID 1861, 2009; inhibition, % at 4.4 µM; 290,000 compounds, 1.1% hits; Neuropeptides B/W receptor type 1 (Homo sapiens), P48145; in the data active = inhibition above about 16%, passing the limit was not always enough;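 also: cells stimulated with the agonist NPW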
zfTRPN1 agonist = zebrafish TRPN1 channel agonists, primary screen, cell-based, HEK293, calcium fluorescence | HEK293 zebrafish TRPN1-YFP, Fluo-8 calcium fluorescence; 100% = response to 87 µM carbachol | activation, % at 3 µM | 220,000 compounds, 0.18% hits | AID 1424, 2008;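 active = activation above its plate's cutoff, the mean activation of test wells on that plate plus 3 SD, cut at about 19% in these data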
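Material: zebrafish TRPN1-YFP in HEK293 cells. Doses: one dose of 3 µM, 0.3% DMSO. Incubation: dye 1 h 37 °C plus 30 min RT. Measured by: intracellular calcium fluorescence with Fluo-8.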
LANA-H2B inh = blockers of LANA interaction with H2A/H2B – biochemical, FP readout, HTS, primary screen. cell-free LANA-H2A/H2B peptide, fluorescence polarization. 320,000 compounds, 0.6% hits. inhibition, % (no concentration beside the values). Protein LANA1 (Human herpesvirus 8 type P (isolate GK18)), Q9QR71. AID 2629, 2010; in the data active = inhibition mostly above about 10%, no sharp cut-off; inactive = mostly below about 6.7%
Target sequence (Q9QR71 whole entry, looked up): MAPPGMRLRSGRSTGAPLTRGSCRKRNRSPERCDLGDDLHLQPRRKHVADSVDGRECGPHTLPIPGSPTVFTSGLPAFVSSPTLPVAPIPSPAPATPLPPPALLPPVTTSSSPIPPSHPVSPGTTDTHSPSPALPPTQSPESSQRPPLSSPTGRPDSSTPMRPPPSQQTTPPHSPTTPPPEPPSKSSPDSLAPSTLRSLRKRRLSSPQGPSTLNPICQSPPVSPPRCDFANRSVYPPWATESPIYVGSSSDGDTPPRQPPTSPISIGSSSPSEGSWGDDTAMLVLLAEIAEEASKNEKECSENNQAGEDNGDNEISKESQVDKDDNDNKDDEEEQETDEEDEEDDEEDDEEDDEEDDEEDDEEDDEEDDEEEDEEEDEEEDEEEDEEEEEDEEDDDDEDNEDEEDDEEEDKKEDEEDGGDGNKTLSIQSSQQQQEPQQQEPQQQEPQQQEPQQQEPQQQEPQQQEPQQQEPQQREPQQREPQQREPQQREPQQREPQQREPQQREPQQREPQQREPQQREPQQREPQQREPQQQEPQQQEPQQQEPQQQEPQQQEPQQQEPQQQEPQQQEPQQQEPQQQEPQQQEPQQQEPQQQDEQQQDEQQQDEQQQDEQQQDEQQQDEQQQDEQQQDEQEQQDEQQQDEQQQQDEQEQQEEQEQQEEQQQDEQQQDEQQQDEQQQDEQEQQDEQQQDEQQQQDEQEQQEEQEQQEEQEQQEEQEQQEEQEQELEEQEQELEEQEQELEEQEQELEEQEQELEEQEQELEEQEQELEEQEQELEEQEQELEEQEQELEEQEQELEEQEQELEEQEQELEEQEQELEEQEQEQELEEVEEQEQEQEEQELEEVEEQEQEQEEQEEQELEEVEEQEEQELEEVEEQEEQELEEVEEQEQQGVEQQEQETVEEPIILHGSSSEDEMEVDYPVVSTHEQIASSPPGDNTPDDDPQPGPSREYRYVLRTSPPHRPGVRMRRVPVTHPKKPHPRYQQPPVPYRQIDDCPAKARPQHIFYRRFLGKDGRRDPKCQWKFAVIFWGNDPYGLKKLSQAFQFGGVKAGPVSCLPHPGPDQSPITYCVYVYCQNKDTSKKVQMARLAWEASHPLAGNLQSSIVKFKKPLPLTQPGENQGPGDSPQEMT
Each line names hits and unclear results; the compound was inactive in the other large screens; ! = not active in a repeat. Compounds with a hit are over-represented: about 3.4% of the library has one in this group of screens.

CCOC(=O)C1=CCN(S(=O)(=O)c2ccc(Cl)cc2)C1c1cccc(F)c1 (stereo not given)	none (no result: TRPML3 agonist, GPR7 antag, zfTRPN1 agonist, LANA-H2B inh)
C[C@H]1Cn2cnc(C(=O)Nc3ccc(CNC(=O)OC(C)(C)C)cc3)c2C(=O)N1	none (no result: TRPML3 agonist, GPR7 antag, zfTRPN1 agonist, LANA-H2B inh)
COC(=O)[C@]12CCCCC=C1N(Cc1cccc3ccccc13)C(=O)[C@H](CC(=O)N1CCSCC1)C2	TAAR1 antagonist 52.5 (no result: TRPML3 agonist, GPR7 antag, zfTRPN1 agonist, LANA-H2B inh)
COc1ccc(C(C(=O)NCc2ccccc2)N(Cc2ccco2)C(=O)c2snc(C(N)=O)c2N)cc1OC (stereo not given)	TAAR1 antagonist 57.2 (no result: TRPML3 agonist, zfTRPN1 agonist)
Cc1noc(C)c1CSc1nnc2n(-c3ccccc3)c(=O)c3ccccc3n12	LANA-H2B inh 21.3 (no result: TRPML3 agonist, GPR7 antag, zfTRPN1 agonist)
CC(C)NC(=O)N(C)C[C@H]1OCc2cn(nn2)CCCC(=O)N([C@H](C)CO)C[C@@H]1C	none (no result: TRPML3 agonist, GPR7 antag, zfTRPN1 agonist, LANA-H2B inh)
COc1ccc(N2C(=O)c3ccc(C(=O)Nc4ccccc4O)cc3C2=O)cc1	LANA-H2B inh 15 (no result: TRPML3 agonist, zfTRPN1 agonist)
CC1Cc2cc(-c3csc(NC(=O)Cc4ccccc4)n3)ccc2N1S(C)(=O)=O (stereo not given)	TAAR1 antagonist 54
CC(NC(=O)/C(C#N)=C/c1ccc(Cl)c([N+](=O)[O-])c1)c1ccccc1 (stereo not given)	TAAR1 ag 39
C=CCNC1=C(Cl)C(=O)c2ccccc2C1=O	none
Cc1ccc2nc(-c3ccncc3)cc(-c3ccccc3)c2c1	none
COc1ccc(C(=O)Nc2ccnn2C2CCN(CC3CC=CCC3)CC2)cc1 (stereo not given)	LANA-H2B inh 16.1 (no result: TRPML3 agonist, zfTRPN1 agonist)
Cc1ccc(CN2CC=CCS2(=O)=O)cc1	none (no result: TRPML3 agonist, GPR7 antag, zfTRPN1 agonist, LANA-H2B inh)
CC(=O)Nc1ccc(NC(=O)COC(=O)c2c3c(nc4ccccc24)CCN(Cc2ccccc2)C3)cc1	TAAR1 antagonist 63.2
COc1ccccc1NC(=O)Cn1nnc(-c2ccccc2NS(=O)(=O)c2ccccc2)n1	TAAR1 antagonist 57
CC(=O)NCCCCCCNC(C)=O	LANA-H2B inh 31!
Cc1cccc(C)c1NC(=O)c1nc(S(=O)(=O)Cc2ccccc2)ncc1Cl	none (no result: TRPML3 agonist, zfTRPN1 agonist, LANA-H2B inh)
Cc1ccc(Cl)cc1-n1c(=O)cc(N2CCN(C(=O)c3ccco3)CC2)[nH]c1=O	none
COC(=O)Cn1cnc2c(Cl)nc(F)nc21	none (no result: TRPML3 agonist, GPR7 antag, zfTRPN1 agonist, LANA-H2B inh)
CCc1nc2ccc(C(=O)NCCCN3CCCC3=O)cn2c1N(C)Cc1ccc(OC)cc1	none (no result: TRPML3 agonist, GPR7 antag, zfTRPN1 agonist, LANA-H2B inh)
N#C/C(=C(/O)C(Cl)(Cl)Cl)c1nc2ccccc2[nH]1	zfTRPN1 agonist 20
CCc1cc2c(nc1CC)CCCN2S(=O)(=O)c1ccc(C)cc1	none (no result: TRPML3 agonist, GPR7 antag, zfTRPN1 agonist, LANA-H2B inh)
COc1ccc(NC(=O)NNC(=O)c2ccc3ccccc3c2O)c(OC)c1	none (no result: TRPML3 agonist, zfTRPN1 agonist)
COc1ccc(N(C(=O)c2snc(C(N)=O)c2N)C(C(=O)NC2CCCCC2)c2ccc(F)cc2)c(OC)c1 (stereo not given)	LANA-H2B inh 18.1 (no result: TRPML3 agonist, zfTRPN1 agonist)
CCCCNC(=O)C1C2C=CC(C2)C1C(=O)O (stereo not given)	TAAR1 ag 42
CCOC(=O)C1CN(S(=O)(=O)c2ccc(C)cc2)CCN1S(=O)(=O)c1ccc(C)cc1 (stereo not given)	zfTRPN1 agonist 21.5

Screening data as filed in PubChem.
